This note sets out measurements from ChEMBL document CHEMBL3352175, “2',6'-Dihalostyrylanilines, pyridines, and pyrimidines for the inhibition of the catalytic subunit of methionine S-adenosyltransferase-2” (J Med Chem, 2014).

Structures are written as SMILES. pIC50: −log10 of the molar value. Active and inactive are the calls of the source. No cut-off for these calls is given here. Some results are limits rather than exact numbers.

Test [1] in a line: Antiproliferative activity against human LS 174T cells by cell viability analyzer. The settings on record: LS174T. The class given is functional, cell-based. The method, boiled down:
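LS174T colon cancer cells seeded at 3 × 10^4 cells/mL, treated next day with compounds at 1–300 nM (freshly made DMSO stocks diluted in buffer). Proliferation read by automated cell viability counting. Triplicate at each concentration; IC50 from concentration–response curves by nonlinear regression one-site fit.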

In test [2] the target is Voltage-gated inwardly rectifying potassium channel KCNH2 (Homo sapiens, UniProt Q12809). The test is described as follows: Inhibition of human ERG over-expressed in HEK293 cell membrane by [3H]dofetilide binding assay. In kind it is cell membranes.
Test [3] has as its target S-adenosylmethionine synthase isoform type-2 (Homo sapiens) (UniProt P31153). Description: Inhibition of recombinant His-tagged MAT2A (unknown origin) using L-methionine and ATP at 30 uM. In a few lines:
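Purified His-tagged MAT2A holoenzyme (3 μg) preincubated with compound (30 μM final) 10 min at room temperature, then given L-methionine (50 μM) and ATP (50 μM) in 50 mM Tris pH 8.0, 50 mM KCl, MgCl2; 25 min at room temperature. Released Pi measured by malachite green absorbance at 635 nm; triplicate; activity expressed relative to reference lead.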

A short description of test [4]: Ratio of IC50 for human ERG to IC50 for inhibition of human LS174T cell proliferation.

S-adenosylmethionine synthase isoform type-2 (Homo sapiens), sequence (P31153 whole entry, looked up, canonical isoform): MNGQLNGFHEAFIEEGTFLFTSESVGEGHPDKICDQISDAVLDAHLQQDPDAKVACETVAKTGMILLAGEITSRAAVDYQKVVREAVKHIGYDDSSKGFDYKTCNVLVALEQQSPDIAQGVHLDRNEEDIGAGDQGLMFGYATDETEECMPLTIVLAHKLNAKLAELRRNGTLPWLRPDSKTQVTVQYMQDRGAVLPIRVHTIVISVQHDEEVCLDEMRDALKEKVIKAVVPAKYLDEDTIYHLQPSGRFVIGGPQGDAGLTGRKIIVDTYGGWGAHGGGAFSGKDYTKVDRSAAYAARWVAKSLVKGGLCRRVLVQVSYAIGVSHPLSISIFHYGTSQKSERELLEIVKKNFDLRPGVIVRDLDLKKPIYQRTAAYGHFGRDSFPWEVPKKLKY
Voltage-gated inwardly rectifying potassium channel KCNH2, sequence (Q12809 whole entry, canonical isoform): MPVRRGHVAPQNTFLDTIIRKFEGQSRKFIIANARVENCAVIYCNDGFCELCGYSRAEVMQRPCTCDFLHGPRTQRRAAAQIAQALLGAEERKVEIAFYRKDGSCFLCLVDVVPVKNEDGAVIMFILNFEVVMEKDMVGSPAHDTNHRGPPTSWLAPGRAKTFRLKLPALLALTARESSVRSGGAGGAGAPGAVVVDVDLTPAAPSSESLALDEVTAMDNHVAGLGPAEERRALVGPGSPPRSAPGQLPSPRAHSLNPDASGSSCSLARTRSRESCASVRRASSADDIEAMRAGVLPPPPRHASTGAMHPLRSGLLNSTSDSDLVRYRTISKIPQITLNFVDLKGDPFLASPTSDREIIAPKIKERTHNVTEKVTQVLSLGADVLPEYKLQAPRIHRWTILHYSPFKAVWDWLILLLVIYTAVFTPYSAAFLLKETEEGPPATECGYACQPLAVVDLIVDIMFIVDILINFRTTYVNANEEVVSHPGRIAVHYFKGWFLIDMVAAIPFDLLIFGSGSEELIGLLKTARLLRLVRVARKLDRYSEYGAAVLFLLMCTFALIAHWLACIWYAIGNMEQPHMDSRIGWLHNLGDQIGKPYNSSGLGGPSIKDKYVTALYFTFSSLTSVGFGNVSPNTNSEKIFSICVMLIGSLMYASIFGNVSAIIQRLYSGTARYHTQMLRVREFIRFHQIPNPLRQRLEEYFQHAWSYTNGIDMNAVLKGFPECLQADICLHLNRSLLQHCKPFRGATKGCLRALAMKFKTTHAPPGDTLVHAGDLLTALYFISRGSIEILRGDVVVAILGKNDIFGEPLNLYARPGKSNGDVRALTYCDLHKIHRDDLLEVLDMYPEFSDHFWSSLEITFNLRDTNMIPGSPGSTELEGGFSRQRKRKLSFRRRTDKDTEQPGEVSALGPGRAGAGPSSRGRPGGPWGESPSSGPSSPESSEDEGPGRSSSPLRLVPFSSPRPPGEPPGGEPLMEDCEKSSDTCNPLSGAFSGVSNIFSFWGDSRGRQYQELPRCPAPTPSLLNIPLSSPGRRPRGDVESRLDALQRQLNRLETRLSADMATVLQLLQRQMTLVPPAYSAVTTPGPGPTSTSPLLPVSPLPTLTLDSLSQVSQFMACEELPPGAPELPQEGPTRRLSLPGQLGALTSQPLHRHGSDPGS

A word on the pIC50: it is the negative decadic logarithm of the IC50, by convention in mol/L. A higher pIC50 goes with a low IC50. With `CN(C)c1ncc(/C=C/c2c(Cl)cccc2Cl)cn1`, the pIC50 in test [1] was below 6.70.

With `CNc1ccc(/C=C/c2c(F)cccc2F)cc1`, the negative logarithm of the IC50 (pIC50) is 4.31 in test [2] and 8.12 in test [1]. Further, the inhibition entry in test [3] is “Active”. Moreover, the Ratio IC50 in test [4] amounted to 6500.

On to `CN(C)c1ccc(/C=C/c2c(F)cccc2F)cn1`, for which, in test [3], the inhibition entry was “Active”. Besides, the pIC50 in test [1] was 7.88.

For `CN(C)c1ncc(/C=C/c2c(F)cccc2F)cn1`, the negative logarithm of the IC50 (pIC50) in test [2] is 4.39; in test [1] it was below 6.70. Also, the inhibition entry in test [3] is “Active”. In test [4], the Ratio IC50 worked out at 500.

Take `CNc1ccc(/C=C/c2c(F)cccc2F)cn1`: the negative-log IC50 (pIC50) in test [1] is 7.52.

In the case of `CNc1ccc(/C=C/c2c(F)cccc2Cl)cc1`, the pIC50 in test [2] is 4.30; in test [1], 8.12. Besides, the inhibition result in test [3] was “Active”. Moreover, in test [4], the Ratio IC50 is 6600.

`CCNc1ncc(/C=C/c2c(F)cccc2F)cn1` gave a pIC50 in test [1] below 6.70.

For `CN(C)c1ccc(/C=C/c2c(F)cccc2F)nc1`, the pIC50 in test [2] is 4.68; in test [1], 7.24. Moreover, the inhibition entry in test [3] is “Active”. Moreover, the Ratio IC50 in test [4] was determined as 400.

For `CN(C)c1ccc(/C=C/c2c(Cl)cccc2Cl)cn1`, the inhibition entry in test [3] was “Active”. Moreover, in test [1], the pIC50 is 7.52.

In the case of `CNc1ccc(/C=C/c2c(Cl)cccc2Cl)cc1`, in test [3], the inhibition result was “Active”. In addition, in test [1], the negative-log IC50 (pIC50) was 7.30.

Regarding `CN(C)c1ccc(/C=C/c2c(F)cccc2Cl)cn1`, the negative logarithm of the IC50 (pIC50) is 4.23 in test [2] and 8.33 in test [1]. In addition, the inhibition entry in test [3] was “Active”. In addition, the Ratio IC50 in test [4] was determined as 12700.

`CCNc1ccc(/C=C/c2c(F)cccc2F)cn1` showed a negative logarithm of the IC50 (pIC50) in test [1] of 7.50.

Turning to `CNc1ccc(/C=C/c2c(F)cccc2Cl)cn1`, the figures for the pIC50 in test [2] and in test [1] were 4.70 and 8.40, respectively. In test [3], the inhibition entry was “Active”. The Ratio IC50 in test [4] was found to be 5000.

As for `CNc1ncc(/C=C/c2c(F)cccc2F)cn1`, in test [3], the inhibition result was “Active”. In test [1], this compound gave a negative logarithm of the IC50 (pIC50) below 6.70.

`CCNc1ccc(/C=C/c2c(F)cccc2F)cc1`: in test [1], the pIC50 was 6.70.

`CN(C)c1ccc(/C=C/c2c(F)cccc2F)cc1`: in test [3], the inhibition result is “Active”. This compound also showed a pIC50 in test [1] of 7.57.

On to `CNc1ncc(/C=C/c2c(Cl)cccc2Cl)cn1`, for which the pIC50 in test [1] is below 6.70.

Consider `CN(C)c1ccc(/C=C/c2c(F)cccc2Cl)nc1`, for which the negative logarithm of the IC50 (pIC50) in test [2] is 4.68; in test [1] it was 7.69. In test [3], the inhibition entry is “Active”. Moreover, the Ratio IC50 in test [4] amounted to 1000.

With `CNc1ncc(/C=C/c2c(F)cccc2Cl)cn1`, in test [1], the pIC50 is below 6.70.

`CNc1ccc(/C=C/c2c(Cl)cccc2Cl)cn1` had a negative-log IC50 (pIC50) in test [1] of 7.71.

As for `CN(C)c1ccc(/C=C/c2c(F)cccc2Cl)cc1`, the inhibition result in test [3] is “Active”. The same compound gave a pIC50 in test [1] of 7.72.

In the case of `CN(C)c1ccc(/C=C/c2c(Cl)cccc2Cl)cc1`, the inhibition result in test [3] was “Active”. In addition, in test [1], the negative-log IC50 (pIC50) was 6.67.

Regarding `CN(C)c1ncc(/C=C/c2c(F)cccc2Cl)cn1`, the negative-log IC50 (pIC50) in test [1] is below 6.70.

Take `CN(C)c1ccc(/C=C/c2c(Cl)cccc2Cl)nc1`: the inhibition entry in test [3] was “Active”. This compound also had a pIC50 in test [1] of 7.23.
